# Results as given in PubChem BioAssay AID504789 (Broad Institute, 2011).
# Results filed as inconclusive are left out. The source made the active and inactive calls.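 How the source made its calls: active means compound whose fitted half-maximal dose lies within ten times its top tested dose in every test run, killing cells; inconclusive means test runs disagree, or a run gives an unclear call; inactive means every test run inactive.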
# Test system: not listed separately
# Test: cytotoxicity in control HMLE_sh_eGFP cells, dose response, counter-screen for breast cancer stem cell project, cell-based, luminescence, dry powder, set 7 (AID 504789)
# Conditions: HMLE_sh_eGFP viability, CellTiter-Glo luminescence, 72 h; at 19.5 µM (top of the series)
# Procedure, shortened: (§1)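 Test system: HMLE_sh_eGFP control cells; buffer or medium: medium without serum; schedule: compound exposure approximately 70–74 h at 37 °C; technique: CellTiter-Glo ATP luminescence; control set: DMSO neutral control and 160 µM puromycin positive control, every plate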
row,Compound,"activity change, negative = cytotoxicity"
1,Cc1cccc(/C=C/C(=O)NC2=NCCS2)c1,23.8% (inactive)
2,O=C(O)COc1ccc(Cl)cc1Cl,-6.56% (inactive)
3,CC(C)c1ccc(/C=C/C(=O)N2CC(F)(F)C2)cc1,11.1% (inactive)
4,N#Cc1ccccc1/C=C/C(=O)NC1=NCCS1,5.88% (inactive)
5,N#Cc1cccc(/C=C/C(=O)NC2=NCCS2)c1,-7.41% (inactive)
6,CC(C)c1ccc(/C=C\C(=O)NC2=NCCS2)cc1,-12.1% (inactive)
7,O=C(COc1ccc(Cl)cc1Cl)N/N=C/c1ccccc1,11.1% (inactive)
8,O=C(COc1c(Cl)cc(Cl)cc1Cl)N/N=C/c1ccc[nH]1,17.5% (inactive)
9,CCc1ccc(/C=C/C(=O)NC2=NCCS2)cn1,-2.79% (inactive)
10,O=C(c1ccc(COc2ccccc2)o1)n1ccc(-c2ccc[nH]2)n1,10.5% (inactive)
11,O=C(COc1ccc(Cl)cc1Cl)Nc1nccs1,0.602% (inactive)
12,O=C(COc1ccc(Cl)cc1Cl)NC1=NCCS1,-6.79% (inactive)
13,O=C(COc1ccc(Cl)cc1Cl)n1ccc(-c2ccc[nH]2)n1,27.2% (inactive)
14,Cc1csc(NC(=O)c2ccc(COc3ncccc3F)o2)n1,-4.8% (inactive)
15,COc1cc(C(C)C)ccc1/C=C/C(=O)NC1=NCCS1,10.3% (inactive)
16,CC(C)c1ccc(C#CC(=O)NC2=NCCS2)cc1,6.05% (inactive)
17,Cc1csc(NC(=O)c2cccc(CNc3ccccn3)c2)n1,-7.38% (inactive)
18,COc1cc(OC(C)C)ccc1/C=C/C(=O)NC1=NCCS1,25% (inactive)
19,CN(C)C(=N)N=C(N)N,15.9% (inactive)
20,O=C(c1ccc(COc2ccccc2)o1)N1CC(F)(F)C1,13.3% (inactive)
21,Cc1ccnc(NCc2ccc(C(=O)Nc3nc(C)cs3)o2)c1,-1.56% (inactive)
22,Cc1csc(NC(=O)c2ccc(CNc3ncccc3F)o2)n1,3.58% (inactive)
23,Cc1csc(NC(=O)c2ccc(COc3cccnc3)o2)n1,17.4% (inactive)

# Test system: HMLE_sh_eGFP viability, CellTiter-Glo luminescence, 72 h
# Test: as above
# Conditions: not given
# Procedure, shortened: as §1
row,Compound,AC50
1,CC(C)c1ccc(/C=C/C(=O)n2ccc(-c3ccc[nH]3)n2)cc1,10.7 µM
2,Cc1cccc(NCc2cccc(C(=O)Nc3nc(C)cs3)c2)n1,25 µM
3,Cc1csc(NC(=O)c2cccc(COc3ccccc3F)c2)n1,12.4 µM
4,Cc1cccc(OCc2cccc(C(=O)Nc3nc(C)cs3)c2)c1,11.9 µM
5,Cc1cccc(NCc2ccc(C(=O)Nc3nc(C)cs3)o2)n1,21.9 µM
6,Cc1csc(NC(=O)c2cccc(COc3cccc(Cl)c3)c2)n1,3.87 µM
7,Cc1csc(NC(=O)c2ccc(COc3cccc(OC(F)(F)F)c3)o2)n1,3.01 µM
8,COc1cccc2c1C(=O)c1c(O)c3c(c(O)c1C2=O)C[C@@](O)(C(=O)CO)C[C@@H]3OC1C[C@H](N)[C@H](O)[C@H](C)O1 (some centres not stated),0.068 µM
9,Cc1csc(NC(=O)c2cccc(COc3cccc(F)c3)c2)n1,2.2 µM
